According to ChEMBL document CHEMBL4219066, “Identification and Mitigation of Reactive Metabolites of 2-Aminoimidazole-Containing Microsomal Prostaglandin E Synthase-1 Inhibitors Terminated Due to Clinical Drug-Induced Liver Injury” (J Med Chem, 2018):

Legend:
[1] = Drug level in rat hepatocytes treated with 2-Chloro-N-(4-cyano-1H-imidazol-2-yl)-5-(pivalamidomethyl)benzamide at 2 uM after 4 hrs by LC-MS/MS analysis; format: ADME, cell-based, Hepatocyte
[2] = Drug level in human hepatocytes treated with 2-Chloro-N-(4-cyano-1H-imidazol-2-yl)-5-(pivalamidomethyl)benzamide at 2 uM after 4 hrs by LC-MS/MS analysis; format: ADME, cell-based, Hepatocyte
[3] = Drug level in human liver microsomes treated with 2 -Chloro-N-(4,5-dimethyl-1H-imidazol-2-yl)-5-(pivalamidomethyl)benzamide at 2 uM after 0.5 hrs in presence of 1:1 ratio of unlabeled GSH and [glycine 13C2,15N]-labelled GSH by HPLC-MS analysis; format: ADME, microsome
Method in brief: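 Glutathione-trapping incubation in human liver microsomes fortified with GSH to capture reactive intermediates. Metabolites and GSH adducts were identified by MS.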

| SMILES | Drug metabolism [1] | Drug metabolism [2] | Drug metabolism [3] |
| --- | --- | --- | --- |
| CC(C)(CO)C(=O)NCc1ccc(Cl)c(C(=O)Nc2nc(C#N)c[nH]2)c1 | Metabolite_Detected | Metabolite_Detected |  |
| Cc1[nH]c(NC(=O)c2cc(CNC(=O)C(C)(C)C)ccc2Cl)nc1CSC[C@H](NC(=O)CC[C@H](N)C(=O)O)C(=O)NCC(=O)O |  |  | Metabolite_Detected |
